Measured values from ChEMBL document CHEMBL4007452, “Discovery of an Orally Selective Inhibitor of Signal Transducer and Activator of Transcription 3 Using Advanced Multiple Ligand Simultaneous Docking” (J Med Chem, 2017).
The source made the active and inactive calls. The rule behind the calls is not given here.

Tests used:
[1] = target: T1, Signal transducer and activator of transcription 1-alpha/beta (Homo sapiens) (UniProt P42224); experiment: Inhibition of STAT1 dimerization in human MDA-MB-231 cells assessed as inhibition of STAT1-STAT1 DNA binding activity at 5 uM after 24 hrs by EMSA; type: cell-based
T1 sequence (whole entry): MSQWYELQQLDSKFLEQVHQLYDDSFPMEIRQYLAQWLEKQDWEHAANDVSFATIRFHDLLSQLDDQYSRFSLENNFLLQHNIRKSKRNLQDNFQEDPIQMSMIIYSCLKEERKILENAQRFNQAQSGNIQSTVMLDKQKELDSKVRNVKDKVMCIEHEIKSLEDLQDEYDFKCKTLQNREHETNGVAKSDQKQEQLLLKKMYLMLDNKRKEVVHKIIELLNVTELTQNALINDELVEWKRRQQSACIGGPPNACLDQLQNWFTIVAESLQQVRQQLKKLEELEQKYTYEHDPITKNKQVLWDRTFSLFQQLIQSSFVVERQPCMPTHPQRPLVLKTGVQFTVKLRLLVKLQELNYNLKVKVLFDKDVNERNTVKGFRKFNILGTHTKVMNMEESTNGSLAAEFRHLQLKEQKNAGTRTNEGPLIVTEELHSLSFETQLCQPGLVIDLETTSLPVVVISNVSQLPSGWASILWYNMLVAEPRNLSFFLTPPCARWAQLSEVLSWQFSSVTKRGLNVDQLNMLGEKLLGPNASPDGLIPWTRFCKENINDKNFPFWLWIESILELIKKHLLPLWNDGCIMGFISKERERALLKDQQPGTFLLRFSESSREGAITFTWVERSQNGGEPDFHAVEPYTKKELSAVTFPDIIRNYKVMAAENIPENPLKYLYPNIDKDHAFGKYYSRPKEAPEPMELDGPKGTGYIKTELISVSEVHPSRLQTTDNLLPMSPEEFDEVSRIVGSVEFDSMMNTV
Procedure, shortened: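 MDA-MB-231 cells were treated at 5 µM for 0-24 h before nuclear extract preparation. Extracts were incubated with biotin-labeled probe for 30 min at room temperature, then analysed by EMSA.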

[2] = test system: MDA-MB-231; experiment: Anticancer activity against human MDA-MB-231 cells xenografted in BALB/c nude mouse assessed as reduction in tumor volume at 2.5 mg/kg, po qd administered for 32 days; type: functional; set-up: scale not given: the % may be the effect or the level left
Procedure, shortened: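 Female athymic BALB/c nude mice, 6 weeks old, bearing s.c. flank MDA-MB-231 xenografts (5 x 10^6 cells). Dosing began at about 100 mm3 tumor volume; 8 mice per group, one tumor each. Drug was given orally in saline, with a saline vehicle control, for 32 days. Caliper L and W measured every other day; volume = 0.5236×L×W².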

[3] = Tmax in Sprague-Dawley rat plasma at 1 mg/kg, iv measured after 24 hrs by UPLC analysis; type: ADME, organism-based
Procedure, shortened: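 Rats dosed i.v. or p.o. Plasma concentrations followed from 2 min to 24 h after dosing. The bioanalytical method was validated to FDA guidelines for selectivity, linearity, LLOQ, accuracy, precision, recovery, matrix effect and stability.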

[4] = test system: Rattus norvegicus; experiment: AUMC (0 to t) in Sprague-Dawley rat plasma at 1 mg/kg, iv measured after 24 hrs by UPLC analysis; type: ADME, organism-based; settings: in vivo
Procedure, shortened: (§1)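 Rat plasma sampled from 2 min to 24 h after a single i.v. (1 mg/kg) or p.o. (10 mg/kg) dose. Parameters were derived from the concentration-time profiles. The bioanalytical method was validated to FDA guidelines for selectivity, linearity, LLOQ, accuracy, precision, recovery, matrix effect and stability.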

[5] = Cmax in Sprague-Dawley rat plasma at 10 mg/kg, po measured after 24 hrs by UPLC analysis; type: ADME, organism-based; set-up: dose 10 mg/kg, route oral; procedure, shortened: as §1
[6] = target: T2, Signal transducer and activator of transcription 3 (Homo sapiens, UniProt P40763); settings: 2.5 to 5 uM
T2 sequence (P40763 whole entry): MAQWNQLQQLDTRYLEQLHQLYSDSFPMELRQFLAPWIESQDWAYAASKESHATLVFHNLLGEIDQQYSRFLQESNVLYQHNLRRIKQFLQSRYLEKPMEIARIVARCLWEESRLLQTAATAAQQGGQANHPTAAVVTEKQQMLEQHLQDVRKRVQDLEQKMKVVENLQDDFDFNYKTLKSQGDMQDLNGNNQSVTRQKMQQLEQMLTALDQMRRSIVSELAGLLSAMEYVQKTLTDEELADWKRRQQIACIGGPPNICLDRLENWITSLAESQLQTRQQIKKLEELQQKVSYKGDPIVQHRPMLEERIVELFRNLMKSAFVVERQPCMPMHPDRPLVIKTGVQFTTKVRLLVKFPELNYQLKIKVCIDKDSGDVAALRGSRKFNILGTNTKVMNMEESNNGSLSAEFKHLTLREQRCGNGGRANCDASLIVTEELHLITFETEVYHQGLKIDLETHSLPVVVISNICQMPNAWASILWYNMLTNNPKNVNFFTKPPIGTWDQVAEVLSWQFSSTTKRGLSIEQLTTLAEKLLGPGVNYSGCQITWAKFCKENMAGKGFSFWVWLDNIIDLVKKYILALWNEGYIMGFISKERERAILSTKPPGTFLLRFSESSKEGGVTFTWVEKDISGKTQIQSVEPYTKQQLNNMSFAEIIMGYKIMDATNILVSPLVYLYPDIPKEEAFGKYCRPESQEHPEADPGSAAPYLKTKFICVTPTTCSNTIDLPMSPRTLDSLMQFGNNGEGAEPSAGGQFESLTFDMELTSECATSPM

[7] = target: T2, Signal transducer and activator of transcription 3; settings: 5 to 10 uM

NS(=O)(=O)c1cccc2c1C(=O)C=C(Nc1ccccc1N1CCNCC1)C2=O
inhibition [1]: Active
Activity [2]: 53%
Tmax [3]: 1.98 min
AUMCt [4]: 109.3 hr2.ng/ml
Cmax [5]: 540 ng/mL
inhibition [6]: Active
inhibition [7]: Active
